Assay results as given in article PMC6218153 (Journal of Alzheimer's Disease Reports, 2018).
Where no end group is shown, it is not given here.

Assay: PK study in plasma and CSF after single IV, SC or IN dose
Assay type: in vivo, rat
How it was run: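 Cannulated rats (jugular vein, intracisternal; n = 6/route) received a single dose in PBS: IV or SC ~11 mg/kg over 1 min, or IN ~5.5 mg/kg, 10 μL per nostril at 6-min intervals over 18 min. K2EDTA plasma was taken pre-dose to 165 min and CSF pre-dose to 150/180 min. LC/MS/MS (ESI+, 1007.55 > 876.35) with noncompartmental PK; CL = Dose/AUC. CSF ratio = dose-normalised CSF AUC relative to IV.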

[1] = rat, in vivo, 5.5 mg/kg, IN 5.5 mg/kg, CSF
[2] = rat, in vivo, inhaled or intranasal, 5.5 mg/kg, IN 5.5 mg/kg, plasma
[3] = rat, in vivo, sc, 11 mg/kg, SC 11 mg/kg, CSF
[4] = rat, in vivo, sc, 11 mg/kg, SC 11 mg/kg, plasma

DEEEDEEL [P8, DEEEDEEL]
P8 concentration in plasma (IV 11.0 mg/kg single dose, 110 min, Rat 3): 39.8 ng/mL
P8 concentration in plasma (IV 11.0 mg/kg single dose, 130 min, Rat 1): 42.0 ng/mL
P8 concentration in plasma (IV 11.0 mg/kg single dose, 130 min, Rat 2): 18.3 ng/mL
P8 concentration in plasma (IV 11.0 mg/kg single dose, 130 min, Rat 3): 20.7 ng/mL
P8 concentration in CSF (IV 11.0 mg/kg single dose, 150 min, Rat 1): 4.88 ng/mL
P8 concentration in CSF (IV 11.0 mg/kg single dose, 150 min, Rat 2): 4.30 ng/mL
P8 concentration in CSF (IV 11.0 mg/kg single dose, 150 min, Rat 3): 3.57 ng/mL
P8 concentration in plasma (IV 11.0 mg/kg single dose, 165 min, Rat 1): 18.9 ng/mL
P8 concentration in plasma (IV 11.0 mg/kg single dose, 165 min, Rat 3): 9.72 ng/mL
P8 concentration in CSF (IV 11.0 mg/kg single dose, 180 min, Rat 1): 4.11 ng/mL
P8 concentration in CSF (IV 11.0 mg/kg single dose, 180 min, Rat 3): 1.06 ng/mL
P8 concentration in CSF (SC 11.0 mg/kg single dose, 10 min, Rat 1): 7.06 ng/mL
P8 concentration in CSF (SC 11.0 mg/kg single dose, 10 min, Rat 2): 22.6 ng/mL
P8 concentration in CSF (SC 11.0 mg/kg single dose, 10 min, Rat 3): 1.75 ng/mL
P8 concentration in CSF (SC 11.0 mg/kg single dose, 30 min, Rat 1): 25.2 ng/mL
P8 concentration in CSF (SC 11.0 mg/kg single dose, 30 min, Rat 2): 12.8 ng/mL
P8 concentration in CSF (SC 11.0 mg/kg single dose, 30 min, Rat 3): 8.03 ng/mL
P8 concentration in CSF (SC 11.0 mg/kg single dose, 60 min, Rat 1): 26.5 ng/mL
P8 concentration in CSF (SC 11.0 mg/kg single dose, 60 min, Rat 2): 17.1 ng/mL
P8 concentration in CSF (SC 11.0 mg/kg single dose, 60 min, Rat 3): 10.3 ng/mL
P8 concentration in plasma (SC 11.0 mg/kg single dose, 70 min, Rat 2): 4,150 ng/mL
P8 concentration in plasma (SC 11.0 mg/kg single dose, 70 min, Rat 3): 1,220 ng/mL
P8 concentration in plasma (SC 11.0 mg/kg single dose, 90 min, Rat 1): 2,600 ng/mL
P8 concentration in plasma (SC 11.0 mg/kg single dose, 90 min, Rat 2): 3,570 ng/mL
P8 concentration in plasma (SC 11.0 mg/kg single dose, 90 min, Rat 3): 908 ng/mL
P8 concentration in CSF (SC 11.0 mg/kg single dose, 100 min, Rat 1): 21.6 ng/mL
P8 concentration in CSF (SC 11.0 mg/kg single dose, 100 min, Rat 2): 16.3 ng/mL
P8 concentration in CSF (SC 11.0 mg/kg single dose, 100 min, Rat 3): 8.31 ng/mL
P8 concentration in plasma (SC 11.0 mg/kg single dose, 110 min, Rat 1): 2,120 ng/mL
P8 concentration in plasma (SC 11.0 mg/kg single dose, 110 min, Rat 2): 2,410 ng/mL
P8 concentration in plasma (SC 11.0 mg/kg single dose, 110 min, Rat 3): 804 ng/mL
P8 concentration in plasma (SC 11.0 mg/kg single dose, 130 min, Rat 1): 1,870 ng/mL
P8 concentration in plasma (SC 11.0 mg/kg single dose, 130 min, Rat 2): 3,030 ng/mL
P8 concentration in plasma (SC 11.0 mg/kg single dose, 130 min, Rat 3): 619 ng/mL
P8 concentration in CSF (SC 11.0 mg/kg single dose, 150 min, Rat 1): 11.8 ng/mL
P8 concentration in CSF (SC 11.0 mg/kg single dose, 150 min, Rat 2): 10.7 ng/mL
P8 concentration in CSF (SC 11.0 mg/kg single dose, 150 min, Rat 3): 5.71 ng/mL
P8 concentration in plasma (SC 11.0 mg/kg single dose, 165 min, Rat 1): 1,010 ng/mL
P8 concentration in plasma (SC 11.0 mg/kg single dose, 165 min, Rat 2): 1,600 ng/mL
P8 concentration in plasma (SC 11.0 mg/kg single dose, 165 min, Rat 3): 356 ng/mL
mean plasma exposure, SC relative to IN, corrected for dose (rat): 25 fold
percent of dose absorbed, SC relative to IN (rat): 25 fold
ratio or relative % F across the blood-brain barrier, % of the plasma concentrations (rat): < 1%
CSF Ratio (dose normalized CSF AUC of route / of IV dose) (rat, IN 5.5 mg/kg): 0.10±0.092
Plasma: CSF Ratio (AUC) (rat, IN 5.5 mg/kg): 0.041±0.041
Plasma: CSF Ratio (Cmax) (rat, IN 5.5 mg/kg): 0.064±0.093
Tmax (rat, IN 5.5 mg/kg, CSF): 27 ± 29 min
CSF exposure as % of plasma exposure (rat, IV): about 0.5%
Plasma: CSF Ratio (AUC) (rat, IV 11 mg/kg): 0.0052±0.0015
peak CSF Cmax (rat, IV 11 mg/kg, CSF, at the 10-min time point (first time point)): 65.6 ng/mL
t1/2 (rat, IV 11 mg/kg, plasma, terminal, 11 mg/kg): 21.9 ± 8.18 min
clearance as share of hepatic liver blood flow (rat, IV, based on a 70 mL/min/kg estimate): about 25%
CSF exposure as % of plasma exposure (rat, SC): about 0.5%
CSF Ratio (dose normalized CSF AUC of route / of IV dose) (rat, SC 11 mg/kg): 0.72±0.29
Plasma: CSF Ratio (AUC) (rat, SC 11 mg/kg): 0.0055±0.00054
Plasma: CSF Ratio (Cmax) (rat, SC 11 mg/kg): 0.0037±0.0005
AUC [1]: 5.5 ng·h/mL
Cmax [1]: 12.4 ± 17.7 ng/mL
Tmax (rat, in vivo, 5.5 mg/kg, Tmax, IN 5.5 mg/kg, CSF): 26.7 min
bioavailability (rat, in vivo, inhaled or intranasal, 5.5 mg/kg): 2.8 ± 0.88%
AUC [2]: 146 ng·h/mL
Cmax [2]: 197 ± 62.7 ng/mL
Tmax (rat, in vivo, inhaled or intranasal, 5.5 mg/kg, Tmax, IN 5.5 mg/kg, plasma): 5 min
Vd (rat, in vivo, iv, 11 mg/kg): 0.546 ± 0.306 L/kg
clearance (rat, in vivo, iv, 11 mg/kg): 17.6 ± 5.65 mL/min/kg
AUC (rat, in vivo, iv, 11 mg/kg, IV 11 mg/kg, CSF): 54.5 ng·h/mL
AUC (rat, in vivo, iv, 11 mg/kg, IV 11 mg/kg, plasma): 11300 ng·h/mL
half-life (rat, in vivo, iv, 11 mg/kg, t1/2, rat, IV 11 mg/kg, plasma, terminal): 22 ± 8.2 min
bioavailability (rat, in vivo, sc, 11 mg/kg): 65 ± 21%
AUC [3]: 39.7 ng·h/mL
AUC [4]: 7380 ng·h/mL
Cmax [3]: 19.8 ± 8.46 ng/mL
Cmax [4]: 5390 ng/mL
Tmax (rat, in vivo, sc, 11 mg/kg, Tmax, SC 11 mg/kg, CSF): 43 min
Tmax (rat, in vivo, sc, 11 mg/kg, Tmax, SC 11 mg/kg, plasma): 25 min
